# According to ChEMBL document CHEMBL1127577, “Identification of tricyclic analogs related to ellagic acid as potent/selective tyrosine protein kinase inhibitors” (J Med Chem, 1994):
# Where “and” joins values, the source holds several entries; their conditions need not be identical. Equal entries are not always repeated.
# Key:
# [1] = target: cAMP-dependent protein kinase (PKA) (Homo sapiens, UniProt P22694+P17612+P22612); test: In vitro inhibitory activity against protein kinase A; format: protein assay, unidentified
# How it was run: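 PKA catalytic subunit, 0.8 unit/assay, with Kemptide (LRRASLG) at 10 µg/mL. Buffers and procedure as for the src assay: 50 mM HEPES pH 7.4, 0.015% Brij 35, 0.1 mM EDTA, [γ-32P]ATP transfer, phosphoric acid stop, filter capture. Six inhibitor concentrations in triplicate; IC50 from mean of ≥2 determinations.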
# [2] = target: Proto-oncogene tyrosine-protein kinase Src (Homo sapiens, UniProt P12931); test: Tested for in vitro inhibitory activity against tyrosine protein kinase pp60 c-src
# Proto-oncogene tyrosine-protein kinase Src, sequence (P12931 2-536 limits assumed): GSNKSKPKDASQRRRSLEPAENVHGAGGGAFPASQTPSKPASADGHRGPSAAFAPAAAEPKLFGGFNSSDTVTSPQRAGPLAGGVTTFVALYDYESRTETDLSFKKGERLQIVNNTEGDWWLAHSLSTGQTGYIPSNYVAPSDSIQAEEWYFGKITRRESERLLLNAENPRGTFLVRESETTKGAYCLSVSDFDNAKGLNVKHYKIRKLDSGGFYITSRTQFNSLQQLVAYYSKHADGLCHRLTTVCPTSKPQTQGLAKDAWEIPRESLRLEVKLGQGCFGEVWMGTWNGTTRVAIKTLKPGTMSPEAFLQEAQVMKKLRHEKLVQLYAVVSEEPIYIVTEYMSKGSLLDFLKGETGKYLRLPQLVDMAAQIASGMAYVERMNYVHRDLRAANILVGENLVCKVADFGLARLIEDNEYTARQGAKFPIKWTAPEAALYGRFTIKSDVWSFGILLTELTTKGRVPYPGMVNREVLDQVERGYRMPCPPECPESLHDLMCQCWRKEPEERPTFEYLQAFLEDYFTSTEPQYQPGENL
# How it was run: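 pp60c-src purified from human platelet membrane vesicles by anti-src immunoaffinity chromatography. Reaction stopped after 45 min with 5% phosphoric acid; nitrocellulose filter capture. Six inhibitor concentrations in triplicate; IC50 from mean of ≥2 determinations.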
# [3] = Reaction rate parameter value for phosphate with transfer with respect to ATP
# How it was run: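 Platelet pp60c-src, same peptide-phosphorylation assay run at four ATP levels (5, 50, 400 µM, 2 mM), six inhibitor concentrations in triplicate at each. Apparent KM and Vmax shifts used to pick an inhibition model; data fitted for KM, Vmax and KI, with fit quality given as RMS. Values from a representative experiment with substrate-only controls.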
Structure (SMILES),IC50 [1] [µM],IC50 [2] [µM],Ki [3],Km [3]
O=[N+]([O-])c1ccc(S(=O)(=O)n2c3cc(O)c(O)cc3c3ccc(O)c(O)c32)cc1,168,12,,
O=c1c2cc(O)c(O)cc2c2cc(O)c(O)cc2n1Cc1ccc(S(=O)(=O)c2ccccc2)cc1,51,2,,
O=c1c2c(O)c(O)ccc2c2cc(O)c(O)cc2n1Cc1ccc(S(=O)(=O)c2ccccc2)cc1,634,7.2,,
CS(=O)(=O)c1ccc(C(=O)n2c3cc(O)c(O)cc3c3c(Br)cc(O)c(O)c32)cc1,4,9,,
O=C(c1ccc2ccccc2c1)n1c2cc(O)c(O)cc2c2ccc(O)c(O)c21,1,0.5,,
O=C(c1ccc(-c2ccccc2)cc1)n1c2cc(O)c(O)cc2c2ccc(O)c(O)c21,3.2,0.6,,
N#Cc1ccc(Cn2c3cc(O)c(O)cc3c3c(Br)cc(O)c(O)c32)cc1,6.6,0.9,,
CS(=O)(=O)c1ccc(C(=O)n2c3cc(O)c(O)cc3c3ccc(O)c(O)c32)cc1,40,0.4,,
O=S(=O)(c1ccccc1)c1ccc(Cn2c3cc(O)c(O)cc3c3ccc(O)c(O)c32)cc1,317,0.6,,
N#Cc1ccc(Cn2c3cc(O)c(O)cc3c3ccc(O)c(O)c32)cc1,275,0.4,,
CC(C)(C)c1ccc(C(=O)n2c3cc(O)c(O)cc3c3ccc(O)c(O)c32)cc1,50,0.7,,
O=C(c1ccc(C(F)(F)F)cc1)n1c2cc(O)c(O)cc2c2ccc(O)c(O)c21,10,0.7,,
O=C(c1cccc([N+](=O)[O-])c1)n1c2cc(O)c(O)cc2c2ccc(O)c(O)c21,1.5,0.6,,
O=C(c1ccc(C(F)(F)F)cc1)n1c2cc(O)c(O)cc2c2c(Br)cc(O)c(O)c21,7,2,,
Oc1cc2c3ccc(O)c(O)c3n(CCCc3ccccc3)c2cc1O,0.5,0.5,,
O=c1c2c(O)c(O)ccc2c2cc(O)c(O)cc2n1Cc1ccc([N+](=O)[O-])cc1,309,61,,
Oc1cc2c3ccc(O)c(O)c3n(Cc3ccc(C(F)(F)F)cc3)c2cc1O,50,9,,
O=C(CCc1ccccc1)n1c2cc(O)c(O)cc2c2ccc(O)c(O)c21,2.3,0.4,,
CC(C)(C)c1ccc(C(=O)n2c3cc(O)c(O)cc3c3c(Br)cc(O)c(O)c32)cc1,40,12,,
O=c1oc2c(O)c(O)cc3c(=O)oc4c(O)c(O)cc1c4c23 [ELLAGIC ACID],0.6,0.3,,

# The next lines start with the values.
IC50 [1] [µM],IC50 [2] [µM],Ki [3],Km [3],Structure (SMILES)
108,8,,,Oc1cc2c3cc(O)c(O)cc3n(Cc3cccnc3)c2cc1O
92,0.9,,,Oc1cc2nc(O)c3c(O)c(O)ccc3c2cc1O
435,0.9,,,Oc1cc2c3ccc(O)c(O)c3n(Cc3c(Cl)cccc3Cl)c2cc1O
8.4,0.9,,,O=c1c2cc(O)c(O)cc2c2cc(O)c(O)cc2n1Cc1ccc([N+](=O)[O-])cc1
250,15,,,O=S(=O)(c1ccccc1)n1c2cc(O)c(O)cc2c2ccc(O)c(O)c21
374,3.4,,,Oc1cc2c3ccc(O)c(O)c3n(Cc3ccc(Br)cc3)c2cc1O
> 800,1,,,Oc1cc2nc(O)c3cc(O)c(O)cc3c2cc1O
415,4,,,O=C(c1ccccc1)n1c2cc(O)c(O)cc2c2cc(O)c(O)cc21
4.2,1.4,,,O=C(c1ccc(Br)cc1)n1c2cc(O)c(O)cc2c2ccc(O)c(O)c21
223,7.7,,,O=S(=O)(c1cc(Cl)ccc1Cl)n1c2cc(O)c(O)cc2c2ccc(O)c(O)c21
210,2,,,Oc1cc2c3ccc(O)c(O)c3n(Cc3ccccc3)c2cc1O
78,14,,,O=S(=O)(Cc1ccccc1)n1c2cc(O)c(O)cc2c2ccc(O)c(O)c21
20,1.3,,,O=c1c2cc(O)c(O)cc2c2cc(O)c(O)cc2n1Cc1ccc(Cl)c(Cl)c1
47,0.8,,,Oc1cc2[nH]c3c(O)c(O)ccc3c2cc1O
17,0.6,,,Oc1cc2[nH]c3c(O)c(O)cc(Br)c3c2cc1O
> 600,24,,,O=S(=O)(c1ccccc1)n1c2cc(O)c(O)cc2c2cc(O)c(O)cc21
541,11,,,CCn1c(=O)c2c(O)c(O)ccc2c2cc(O)c(O)cc21
240,0.9,,,O=C(c1ccccc1)n1c2cc(O)c(O)cc2c2ccc(O)c(O)c21
58,1.5,1.06 µM and 0.53 µM,68.1 µM and 29.2 µM,Oc1cc2[nH]c3cc(O)c(O)cc3c2cc1O
115,7,,,Oc1cc2c3cc(O)c(O)cc3n(Cc3ccccc3)c2cc1O
284,21,,,O=c1c2c(O)c(O)ccc2c2cc(O)c(O)cc2n1Cc1ccccc1
410,197,,,O=c1c2c(O)c(O)ccc2c2cc(O)c(O)cc2n1Cc1ccc(Cl)c(Cl)c1
390,5.4,,,O=c1c2cc(O)c(O)cc2c2cc(O)c(O)cc2n1Cc1ccccc1
> 2000,4.1,,,CCn1c(=O)c2cc(O)c(O)cc2c2cc(O)c(O)cc21
23,1.7,,,Cc1cccc(Cn2c3cc(O)c(O)cc3c3ccc(O)c(O)c32)c1
